According to ChEMBL document CHEMBL1212735, “Metronidazole resistance in Prevotella spp. and description of a new nim gene in Prevotella baroniae” (2010):
Converted amounts (≈) assume the structure as drawn.

Legend:
Assay type in all cases: functional
Prevotella buccae = assay: Antimicrobial activity against Prevotella buccae LBN 465 deficient in nimI gene assessed as inhibition of growth after several passages on plates containing increasing concentration of compound by agar dilution method; settings: Segatella buccae
Outline: (§1)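 Induction of metronidazole resistance: bacterial suspensions inoculated onto brucella blood agar (5% sheep blood, hemin, vitamin K1) containing metronidazole at increasing concentrations, grown anaerobically at 37°C. Colonies growing at the highest concentration were retested for MIC by CLSI agar dilution on the same agar. Duplicate experiments.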

Bacteroides fragilis = assay: Antimicrobial activity against Bacteroides fragilis ATCC 25285T deficient in nimI gene assessed as inhibition of growth after several passages on plates containing increasing concentration of compound by agar dilution method; outline: as §1
Prevotella baroniae [1] = assay: Antimicrobial activity against Prevotella baroniae LBN 427 expressing nimI gene assessed as inhibition of growth after three consecutive subcultures on compound free medium by agar dilution method; settings: Segatella baroniae
Outline: (§2)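 Stability of induced resistance: metronidazole-selected isolates were subcultured three consecutive times on drug-free brucella blood agar (5% sheep blood, hemin, vitamin K1) under anaerobic conditions, then MIC was redetermined by CLSI agar dilution. Resistance was called stable if the MIC held within ±1 dilution. Duplicate experiments.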

Prevotella baroniae [2] = assay: Antimicrobial activity against Prevotella baroniae LBN 430 expressing nimI gene assessed as inhibition of growth after three consecutive subcultures on compound free medium by agar dilution method; settings: Segatella baroniae; outline: as §2
Prevotella baroniae [3] = assay: Antimicrobial activity against Prevotella baroniae LBP19 expressing nimI gene assessed as inhibition of growth after three consecutive subcultures on compound free medium by agar dilution method; settings: Segatella baroniae; outline: as §2
Prevotella baroniae [4] = assay: Antimicrobial activity against Prevotella baroniae LBN 466 expressing nim gene assessed as inhibition of growth at 48 hrs by agar dilution method; settings: Segatella baroniae, LBN 466, 48 h
Outline: (§3)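 Metronidazole MIC by agar dilution (CLSI M11-A7) on brucella agar with 5% sheep blood, hemin and vitamin K1. Plates were read after 48 h at 35°C under anaerobic conditions. Susceptible was MIC ≤ 4 μg/ml and resistant MIC ≥ 8 μg/ml (EUCAST). B. fragilis ATCC 25285T and B. thetaiotaomicron ATCC 29741 were run as controls. Duplicate assays.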

Prevotella baroniae [5] = assay: Antimicrobial activity against Prevotella baroniae LBP 19 expressing nim gene assessed as inhibition of growth at 48 hrs by agar dilution method; settings: Segatella baroniae, LBP 19, 48 h; outline: as §3
Prevotella bivia [6] = assay: Antimicrobial activity against Prevotella bivia LBN 478 deficient in nim gene assessed as inhibition of growth at 48 hrs by agar dilution method; settings: LBN 478, 48 h; outline: as §3
Prevotella bivia [7] = assay: Antimicrobial activity against Prevotella bivia LBP 51 deficient in nim gene assessed as inhibition of growth at 48 hrs by agar dilution method; settings: LBP 51, 48 h; outline: as §3
Prevotella bivia [8] = assay: Antimicrobial activity against Prevotella bivia LBP 65 deficient in nim gene assessed as inhibition of growth at 48 hrs by agar dilution method; settings: LBP 65, 48 h; outline: as §3
Prevotella bivia [9] = assay: Antimicrobial activity against Prevotella bivia LBP 69 deficient in nim gene assessed as inhibition of growth at 48 hrs by agar dilution method; settings: LBP 69, 48 h; outline: as §3
Prevotella bivia [10] = assay: Antimicrobial activity against slow growing colonies of Prevotella bivia LBN 339 deficient in nim gene assessed as inhibition of growth at 48 hrs by agar dilution method; settings: LBN 339, 48 h
Outline: (§4)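 Slowly growing colonies inside the Etest inhibition zone, seen after prolonged incubation (an additional 72 h after the 48 h reading), were subcultured without antibiotic. They were then retested for metronidazole MIC by agar dilution on supplemented brucella blood agar under anaerobic conditions.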

Prevotella bivia [11] = assay: Antimicrobial activity against slow growing colonies of Prevotella bivia LBN 343 deficient in nim gene assessed as inhibition of growth at 48 hrs by agar dilution method; settings: LBN 343, 48 h; outline: as §4
Prevotella bivia [12] = assay: Antimicrobial activity against slow growing colonies of Prevotella bivia LBN 365 deficient in nim gene assessed as inhibition of growth at 48 hrs by agar dilution method; settings: LBN 365, 48 h
Outline: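 Metronidazole MIC by agar dilution per CLSI M11-A7 on brucella agar with 5% sheep blood, hemin and vitamin K1. Plates incubated anaerobically at 35°C and read at 48 h, with a second reading after a further 72 h. B. fragilis ATCC 25285T and B. thetaiotaomicron ATCC 29741 served as controls. Done in duplicate; EUCAST breakpoints applied (S ≤4, R ≥8 μg/ml).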

Cc1ncc([N+](=O)[O-])n1CCO [METRONIDAZOLE]
MIC (Prevotella buccae): 128 µg/mL (≈ 748 µM) | MIC (Bacteroides fragilis): 256 µg/mL (≈ 1500 µM) | MIC (Prevotella baroniae [1]): 128 µg/mL (≈ 748 µM) | MIC (Prevotella baroniae [2]): 128 µg/mL (≈ 748 µM) | MIC (Prevotella baroniae [3]): 128 µg/mL (≈ 748 µM) | MIC (Prevotella baroniae [4]): 2 µg/mL (≈ 11.7 µM) | MIC (Prevotella baroniae [5]): 1 µg/mL (≈ 5.84 µM) | MIC (Prevotella bivia [6]): 4 µg/mL (≈ 23.4 µM) | MIC (Prevotella bivia [7]): 2 µg/mL (≈ 11.7 µM) | MIC (Prevotella bivia [8]): 4 µg/mL (≈ 23.4 µM) | MIC (Prevotella bivia [9]): 2 µg/mL (≈ 11.7 µM) | MIC (Prevotella bivia [10]): 16 µg/mL (≈ 93.5 µM) | MIC (Prevotella bivia [11]): 16 µg/mL (≈ 93.5 µM) | MIC (Prevotella bivia [12]): 8 µg/mL (≈ 46.7 µM)
